Screening data deposited in PubChem by several laboratories.
SKKanGAS inh: inhibitors of SKKanGAS S. pyogenes growth in kanamycin (SK-promoter or general growth effect) | inhibition, % at 7.5 µM | BacTiter-Glo, 6 h | hit rate 1.3% among 300,000;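 active = mean replicate score, as percent of positive control median, at least 50; inconclusive = mean below 50 but one replicate at or above 50; inactive = mean and every replicate below 50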;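 note: strain carries kanamycin resistance gene driven by streptokinase promoter and grows in 40 µg/ml kanamycin; loss of luminescence reflects streptokinase promoter inhibition or plain growth inhibition; 0% = median of DMSO wells and 100% = positive control at its reference dose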
WT yeast gro inh: growth inhibition of WT yeast, mitochondrial fusion screen. mitochondrial fusion phenotypic screen, WT strain. inhibition, % at 10 µM. hit rate 2.1% among 190,000; in the data active = inhibition above about 58%; tested in S. cerevisiae
Rad51 HR inh: blocks human Rad51 in homologous recombination. hRad51 DNA strand exchange, fluorescence dequenching. hit rate 0.085% among 200,000. Q06609. inhibition, % at 10 µM. AID 1385;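 active = inhibition above 40% at the single screening dose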;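 note: 0% = DMSO control wells and 100% = blanks with heterologous ssDNA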
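Read-out basis: percent inhibition relative to plate controls and blanks / Assay system: human Rad51 nucleoprotein filaments preassembled on unlabelled ssDNA / Timing: filaments 15 min 37 °C, then compound 30 min / Control set: per-plate controls and blanks / Technique: fluorescence dequenching at 485/520 nm / Compound: 10 µM final, single point / Also added: Fluorescein- and BHQ1-tagged 47-mer duplex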
Cl transport mod: KCC2 (human) Cl- transport modulation; Q9H2X9; KCC2 cells, thallium flux FluoZin-2 fluorescence; B-score of Tl+ flux slope (higher = more flux/activation; lower = inhibition) at 10 µM; hit rate 2.2% among 190,000; AID 1456;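 active = thallium flux slope and its plate-corrected score both differing from the plate sample mean at a set confidence after two filtering rounds, in either direction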;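 note: slope of fluorescence scaled to starting intensity during 10 to 20 s after thallium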
Autophagy mod: alters autophagy in cells; MEF GFP-LC3 puncta imaging; test concentration mostly 10 µM; calls only at 10 µM (by protocol); hit rate 0.98% among 190,000; AID 463193;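 active = percentage of spot-positive cells more than 3 SD above its plate mean, without a fluorescence outlier flag or 80% toxicity; inconclusive = no clear call, values can overlap the other calls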;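 note: spot-positive cell cutoff set from DMSO-treated cells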
Insulin prom up: MIN6 insulin promoter up-regulation | MIN6 insulin promoter-GFP reporter, high-content imaging; active compounds read high | hit rate 0.3% among 190,000 | z-score at 5 µM | AID 1625;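 active = z-score above 3 at 5 µM with at least 500 cells counted in the well; inconclusive = wells under 500 cells, flagged as cytotoxic or low count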
* = called active by the depositor. Shown are actives, neighbours in structure and some others; about 4.2% of the full set was active somewhere.

`CC(C)(C)c1nnc(NS(=O)(=O)c2cc(Cl)ccc2Cl)s1` gave SKKanGAS inh 25.
For CC1CCN(Cc2c(C(=O)N/N=C/c3cc(Cl)ccc3O)nnn2-c2nonc2N)CC1 the results were SKKanGAS inh 66*.
`COc1ccc(-c2cc3nc(-c4ccccc4)cc(N4CCC5(CC4)OCCO5)n3n2)cc1` gave SKKanGAS inh 23, WT yeast gro inh -2, Cl transport mod 0.031, Autophagy mod inactive and Insulin prom up 0.71.
CC(=O)N1N=C(c2ccccc2)CC1c1ccccc1[N+](=O)[O-] (centres undefined) was read as SKKanGAS inh -7, WT yeast gro inh 1, Rad51 HR inh -5, Cl transport mod -0.82, Autophagy mod inactive and Insulin prom up -0.49.
`COc1ccc2oc(=O)c(-c3csc(Nc4cccc(O)c4)n3)cc2c1` gave SKKanGAS inh 27, WT yeast gro inh 74*, Cl transport mod -1.1, Autophagy mod inactive and Insulin prom up -1.2.
`O=C(Cn1c(=O)oc2cc(S(=O)(=O)N3CCCC3)ccc21)N1CCc2ccccc2C1` gave SKKanGAS inh -6, WT yeast gro inh -5, Rad51 HR inh -8, Autophagy mod inactive and Insulin prom up 0.89.
`CN(CC(=O)Nc1ccc(Cl)c(Cl)c1)C(=O)C12CC3CC(CC(C3)C1)C2` gave SKKanGAS inh 8, WT yeast gro inh 76*, Rad51 HR inh -4, Cl transport mod -0.83, Autophagy mod inactive and Insulin prom up -0.18.
Screening Cc1[nH]nc(-c2ccc(O)cc2O)c1-c1ccc(Cl)cc1 returned SKKanGAS inh -2, WT yeast gro inh -7, Rad51 HR inh -7, Cl transport mod 0.11, Autophagy mod inactive and Insulin prom up -1.5.
CC(C)(C)C(=O)NC(=C(Cl)Cl)P(=O)(O)O was read as WT yeast gro inh -12, Rad51 HR inh -9, Cl transport mod -3.8*, Autophagy mod inactive and Insulin prom up 0.16.
For O=C(NCC(c1ccco1)N1CCCCC1)c1ccc(OCc2ccccc2)cc1 (centres undefined) the results were SKKanGAS inh -5, WT yeast gro inh 71* and Autophagy mod inactive.
COc1ccc(OC)c(N(CC(=O)N2CCN(c3cc(Cl)ccc3C)CC2)S(C)(=O)=O)c1 was read as SKKanGAS inh -3, WT yeast gro inh 4, Rad51 HR inh -4, Cl transport mod 0.99, Autophagy mod active and Insulin prom up -0.43.
COC(=O)c1c(NC(=O)c2nc3ccccc3s2)sc2c1CC(C)(C)NC2(C)C was read as SKKanGAS inh 12, WT yeast gro inh 83*, Cl transport mod -0.055, Autophagy mod inactive and Insulin prom up inconclusive.
`COC(=O)c1ccc(CN(c2ccc(C(=O)O)c(O)c2)S(=O)(=O)c2ccc(Cl)c([N+](=O)[O-])c2)cc1` gave SKKanGAS inh 55*.
`CC(NC(=S)NCc1ccccc1)C12CC3CC(CC(C3)C1)C2` (centres undefined) gave SKKanGAS inh 30, WT yeast gro inh 5, Rad51 HR inh 8, Cl transport mod 0.3 and Autophagy mod inactive.
Screening O=C(O)CCCCCNC(=O)OCC1c2ccccc2-c2ccccc21 returned SKKanGAS inh 0.
For CCn1ncc(Br)c1C(=O)Nc1cc([N+](=O)[O-])ccc1C the results were SKKanGAS inh 3, WT yeast gro inh 27, Cl transport mod -0.99, Autophagy mod inactive and Insulin prom up -0.26.
Screening CCCCCCCSc1nsc(N)n1 returned SKKanGAS inh -9, WT yeast gro inh 66*, Rad51 HR inh 9, Cl transport mod 0.13, Autophagy mod inactive and Insulin prom up 0.13.
CCC(=O)Nc1nc2ccccc2n1Cc1ccc(C)cc1 was read as SKKanGAS inh 94*, WT yeast gro inh 13, Rad51 HR inh -11, Cl transport mod 0.49, Autophagy mod inactive and Insulin prom up -0.43.
Screening CCCn1c2c(c(=N)c3c1CCC3)CCC2 returned SKKanGAS inh 13, Rad51 HR inh 26, Cl transport mod -0.12 and Insulin prom up -1.5.
`Nc1c(C(=O)NCCN2CCOCC2)c2nc3ccccc3nc2n1CCc1ccccc1F` gave SKKanGAS inh -6, WT yeast gro inh 2, Rad51 HR inh 3, Autophagy mod active and Insulin prom up -0.45.
Screening O=C(/C=C/c1cccc([N+](=O)[O-])c1)NCCSc1ccccc1 returned SKKanGAS inh -4, WT yeast gro inh 5, Rad51 HR inh 0, Autophagy mod inactive and Insulin prom up -0.73.
Screening Cc1csc(NC(=O)c2cn3ccccc3n2)n1 returned SKKanGAS inh 23, WT yeast gro inh 33, Rad51 HR inh 3, Cl transport mod -1.7, Autophagy mod inactive and Insulin prom up -0.55.
CCOC(=O)c1c(C)[nH]c(=S)c(C#N)c1-c1ccc(OC)cc1 was read as SKKanGAS inh 5, WT yeast gro inh 13, Rad51 HR inh 0, Cl transport mod -1.5, Autophagy mod inactive and Insulin prom up -0.42.
For CCc1ccc(/C=c2\s/c(=C\C(=O)C(C)(C)C)[nH]c2=O)cc1 the results were SKKanGAS inh 102*, WT yeast gro inh -1, Rad51 HR inh 7, Cl transport mod 7*, Autophagy mod inactive and Insulin prom up -0.25.
COc1ccc(-n2nc(C(=O)c3cccs3)cc(-c3nc4ccccc4[nH]3)c2=N)cc1 was read as SKKanGAS inh 58*, WT yeast gro inh -2, Cl transport mod 0.21 and Autophagy mod active.
Screening CCOc1ccc(N(C)c2ccc(/C=C3/SC(=S)NC3=O)cc2)cc1 returned SKKanGAS inh 65*.
Screening Cc1cc(C)c(S(=O)(=O)Nc2ccc(Cl)cn2)c(C)c1 returned SKKanGAS inh 3.
`CC(=O)c1ccc(NC(=S)N2CCN(S(=O)(=O)c3ccc(F)cc3)CC2)cc1` gave SKKanGAS inh 1.
COc1ccc(/C=C2\Sc3ccc(C(=O)NC4CC4)cc3N(C)C2=O)cc1OC was read as SKKanGAS inh 70*.
Screening CCCCCC(C)NC(=O)c1ccoc1C (centres undefined) returned SKKanGAS inh 0, WT yeast gro inh 78*, Rad51 HR inh 1 and Autophagy mod inactive.
`O=C(N/N=C/c1ccc([N+](=O)[O-])o1)c1cn(-c2ccccc2)nc1-c1ccc(Cl)cc1` gave SKKanGAS inh 107*, WT yeast gro inh 0, Rad51 HR inh -3, Cl transport mod -0.094, Autophagy mod inactive and Insulin prom up -0.61.
For CC1CC(C)CN(CCCNS(=O)(=O)c2ccc3c(c2)oc(=O)n3C)C1 (centres undefined) the results were SKKanGAS inh 9.
